# Screens (PubChem BioAssay)
# In the library only some 2.1% were active in any assay of this set; here they are far more common.
# PKA-R1A act: PKA-R1A complex activation; P00514+P68181; PKA-R1A dissociation, Cy5-IP20 fluorescence polarization; scaled: DMSO 0%, 113 µM cGMP 100%; activation, % at 11.4 µM; 0.083% of 340,000 active;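 active = percent activation above the mean of all tested compounds plus 3 SD, cut at about 19% in these data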;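 also: higher means more PKAc released from R1A so a rise in polarization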
# MsrA act: bovine methionine sulfoxide reductase A activation; purified bovine MsrA, absorbance read-out; activation, % at 10.6 µM; 0.3% of 360,000 active; AID 602163; in the data active = activation above about 7.5%;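 also: 0% = vehicle and 100% = reference activator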
# MsrA inhibitor: inhibitors of bovine MsrA; purified bovine MsrA, absorbance read-out; inhibition, % at 15.5 µM; 0.75% of 360,000 active;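 also: 0% = vehicle wells with enzyme and 100% = reference inhibitor wells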
# PKA-R2B activ: activators of human PKA-R2B complex; P22694+P31323; PKA-R2B holoenzyme dissociation, Cy5-IP20 fluorescence polarization; R2B truncated from residue 108, S112A mutant; 0% DMSO only, 100% 113 µM cGMP; activation, % at 11.4 µM; 0.079% of 340,000 active;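 active = activation above a cutoff set at the mean over all compounds plus 3 SD, cut at about 18% in these data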;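 also: higher means more holoenzyme dissociation and a rise in polarization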
# Target sequence (P31323 whole entry, looked up, other chains not shown, the tested form may be a part): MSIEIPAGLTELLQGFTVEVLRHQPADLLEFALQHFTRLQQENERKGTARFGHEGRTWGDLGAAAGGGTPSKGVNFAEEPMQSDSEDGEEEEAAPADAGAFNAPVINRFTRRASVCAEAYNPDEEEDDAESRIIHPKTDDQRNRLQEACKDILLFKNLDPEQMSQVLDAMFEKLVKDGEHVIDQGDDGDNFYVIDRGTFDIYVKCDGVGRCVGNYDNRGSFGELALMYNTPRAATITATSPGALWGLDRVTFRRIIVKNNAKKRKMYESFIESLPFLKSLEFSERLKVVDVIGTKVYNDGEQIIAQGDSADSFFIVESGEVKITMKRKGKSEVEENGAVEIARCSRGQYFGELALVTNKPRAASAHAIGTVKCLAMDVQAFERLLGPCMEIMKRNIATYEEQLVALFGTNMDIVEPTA
# IMP-1 inh: inhibitors of Pseudomonas aeruginosa IMP-1 metallo-beta-lactamase. purified IMP-1, nitrocefin hydrolysis, epi-absorbance fluorescence. inhibition, % at 5.6 µM. 0.45% of 290,000 active;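 active = inhibition above the mean plus 3 SD of all compounds in the same screening run, cut at about 4.5% in these data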;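 also: 0% = IMP-1 with DMSO and 100% = DMSO wells lacking enzyme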
#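 System: purified IMP-1 / Input: IMP-1 dispensed at 0.2 nM / Medium: 50 mM HEPES pH 7.1, 50 µM ZnSO4, 0.05% Brij 35 / Timing: 15 min enzyme–compound preincubation, then 25 min nitrocefin reaction, 25 °C / Technique: plate fluorescence quenching by hydrolysis product, ex 480/em 530 nm / Repeats: singlicate testing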
# VIM-2 inhibitor: inhibitors of Pseudomonas aeruginosa VIM-2 metallo-beta-lactamase. purified VIM-2, nitrocefin hydrolysis, epi-absorbance fluorescence. inhibition, % at 5.6 µM. 0.89% of 290,000 active. AID 1527;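 active = inhibition above the mean of all tested compounds plus 3 SD, cutoff set per screening run, cut at about 7.5% in these data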;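 also: red hydrolysis product quenches plate fluorescence so inhibitors raise well fluorescence; 0% = enzyme with DMSO and 100% = DMSO without enzyme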
# R2B FP artifact: FP assay interference, PKA-R2B counter-screen. shares compounds with PKA-R2B activ. FP artifact counterscreen, fluorescence polarization. activation, % at 11.4 µM. 6% of 270 active. AID 504796; in the data active = activation above about 20%;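 also: Cy5 labelled IP20 peptide probe with compound but no PKA protein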
# PKA-R2B confirm: PKA-R2B complex activation, confirmation; activation, % at 11.4 µM; fluorescence polarization; shares compounds with PKA-R2B activ; 9% of 270 active; in the data active = activation above about 19%
# Target sequence (P31323 whole entry, looked up): as the sequence (P31323 whole entry, looked up, other chains not shown, the tested form may be a part) above
# R1A FP artifact: FP assay interference, PKA-R1A counter-screen; shares compounds with PKA-R1A act; Cy5-IP20 peptide alone, fluorescence polarization artifact counterscreen; activation, % at 11.4 µM; 7% of 280 active; AID 504799;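 active = mean activation over triplicate runs exceeds the adjusted cutoff derived for the parent primary screen, cut at about 19% in these data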;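 also: no PKA protein present so any polarization rise reflects compound interference; 0% = tracer peptide mix alone and 100% = mix with added PKA catalytic subunit; higher means stronger polarization artifact and likely false positive in parent screen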
# PKA-R1A confirm: PKA-R1A complex activation, confirmation; Cy5-IP20 fluorescence polarization, PKA-R1A holoenzyme dissociation; 9% of 280 active; shares compounds with PKA-R1A act; AID 504800; activation, % at 11.4 µM;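 active = mean activation over replicate wells exceeds the adjusted hit threshold taken from the earlier primary screen, cut at about 20% in these data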;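 also: 0% = holoenzyme mix with DMSO only and 100% = cGMP-activated control wells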
# MsrA activ conf: confirmation of bovine methionine sulfoxide reductase A activators | purified bovine MsrA, absorbance read-out | activation, % at 10.6 µM | shares compounds with MsrA act | 12% of 1,000 active; in the data active = activation above about 4%;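 also: enzyme coupled to thioredoxin and thioredoxin reductase with NADPH; 0% = vehicle wells and 100% = reference activator wells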
# MsrA conf: bovine MsrA inhibition, confirmed; inhibition, % at 15.5 µM; shares compounds with MsrA inhibitor; 41% of 2,300 active; AID 651822; purified bovine MsrA, absorbance read-out;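 also: coupled to thioredoxin reductase with NADPH and selenocystamine and DMSO as substrate; 0% = vehicle only and 100% = full effect of reference inhibitor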
# Starred values were filed as active, the others as inactive; . = no result given; ! = a repeat was not active. Rule as the data show it, unless noted: active = inhibition above about 4.5%; inactive = the rest.
SMILES,PKA-R1A act,MsrA act,MsrA inhibitor,PKA-R2B activ,IMP-1 inh,VIM-2 inhibitor,MsrA conf,others
COC(=O)C1=C(c2cc3ccccc3s2)C[C@@H]2CC[C@H]1N2C(=O)N1CCOCC1,-15,-11,1,-12,.,.,.,
O=C1C2CCCN2C(c2cccs2)N1c1ccccn1 (stereo not drawn),-9,-3,-1,2,-3,-2,.,
O=C(NC(=S)N1C[C@H]2C[C@H](C1)c1cccc(=O)n1C2)c1ccc(Cl)cc1Cl,-13,-7,1,-7,-2,1,.,
O=C(CCN1CCOCC1)NCC(=O)Nc1ccc(Br)cc1C(=O)c1ccccc1,-4,7.8*,-1,-7,-1,-1,.,MsrA activ conf=2
Cc1ccc(N=Cc2c(O)n(C)c(=O)n(C)c2=O)cc1,-13,-4,1,-8,-6,2,.,
O=S(=O)(c1ccccc1)N1CC1c1ccccc1 (stereo not drawn),11,-2,1,-6,-1,1,.,
CCOP(=O)(C(NC(=O)c1ccccc1Cl)=C(Cl)Cl)c1ccccc1 (stereo not drawn),8,1,0,-1,-4,-3,.,
COc1cc2c(c(OC)c1OC)-c1ccc(C(=O)O)cc1[C@@H](NC(C)=O)CC2,9,19*,-1,8,.,.,.,MsrA activ conf=-1
O=C1NC(=S)NC(=O)C1=Cc1cccn1-c1ccc(O)cc1,21*,-3,0,2,-4,-2,.,R1A FP artifact=4;PKA-R1A confirm=1
N/C(=N\N=C\c1ccc(O)cc1O)N[N+](=O)[O-],9,-6,4,-4,2,-1,.,
CCOP(=O)(CCP(=O)(OCC)OCC)OCC.C[CH2][Sn]([Cl])([Cl])[CH2]C,-7,-9,56*,-2,.,.,51*,
COc1ccc(C=C2C(=O)NC(=S)NC2=O)cc1OC,-11,-2,0,-2,.,.,.,
O=C(NN=Cc1ccc(N(CCCl)CCCl)cc1Cl)c1cccnc1,6,-3,2,4,.,.,.,
COc1ccc(-c2cc(=NCCC(=O)O)c3cc(C)ccc3o2)cc1,0,-5,4.8*,3,1,4,4.6*,
O=C(N/N=C/c1c(O)n(CCc2ccc(F)cc2)c(=O)[nH]c1=O)c1ccccc1,.,4,0,.,-2,-1,.,
COc1ccc(-c2cc(=Nc3ccccc3)c3cc(C)ccc3o2)cc1,-4,-3,1,6,-1,-2,.,
Cc1ccccc1-n1c(O)c(C=Nc2ccc3c(c2)OCO3)c(=O)[nH]c1=O,3,-4,4.7*,12,-3,-2,3,
CCn1cc(CN2CCCC(C(=O)c3cccc(OC)c3)C2)c(C)n1 (stereo not drawn),5,-4,-1,2,-1,-1,.,
O=c1[nH]c(=S)n(Cc2ccc(F)cc2)c(O)c1/C=N/N1CCCCC1,-3,-1,2,-5,-4,-4,.,
CCOC(=O)c1cc(C(O)(C(=O)OC)C(F)(F)F)c(/N=C/N(C)C)o1 (stereo not drawn),-8,-14,6.8*,-6,1,-3,3,
C#CCN(C)C(C)Cc1ccccc1 (stereo not drawn),-8,-2,-1,19*,-4,-4,.,R2B FP artifact=1;PKA-R2B confirm=2
Oc1ccc2c3c1O[C@H]1[C@@H](O)CC[C@@]4(O)[C@@H](C2)N(CC2CCC2)CC[C@]314,-9,-2,-1,19*!,.,.,.,R2B FP artifact=5;PKA-R2B confirm=3
Cc1ccc(-n2c(C)nc3cc(Cl)ccc3c2=O)nc1,-3,-9,-1,-2,-1,2,.,
CCOc1cc(C=C2C(=O)NC(=S)NC2=O)ccc1O,5,-6,4.8*,-8,.,.,2,
Cn1c(CN2CCN(C(=O)COc3ccccc3)CC2)nc2cc([N+](=O)[O-])ccc21,-3,-4,2,-6,-2,-2,.,
SMILES,PKA-R1A act,MsrA act,MsrA inhibitor,PKA-R2B activ,IMP-1 inh,VIM-2 inhibitor,MsrA conf,others
Oc1c(Cl)c(Cl)c(Cl)c(Cl)c1Cl,0,-3,0,0,.,.,.,
CC(=O)/C=C/c1ccccc1,0,0,-1,0,.,.,.,
O=C(O)c1cccc2c1NC(C(=O)O)C1CC(Sc3ccccc3[N+](=O)[O-])C(Cl)C21 (stereo not drawn),5,-5,2,22*,5.2*,2,.,R2B FP artifact=24*;PKA-R2B confirm=15
N#CCCn1cc(C=C2C(=O)NC(=O)NC2=O)c(-c2ccccc2)n1,10,-4,0,19*,-3,1,.,R2B FP artifact=5;PKA-R2B confirm=2
N/C(=N\[N+](=O)[O-])N/N=C/c1ccc(O)cc1,-7,-7,5.3*,9,-1,-1,4,
Cc1c(N=Cc2c(O)n(Cc3ccc(F)cc3)c(=O)[nH]c2=O)c(=O)n(-c2ccccc2)n1C,-2,-2,4.9*,-2,-1,-1,3,
CC[n+]1c(-c2ccccc2)c2cc(N)ccc2c2ccc(N)cc21,7,9.2*,44*,-13,.,.,49*,MsrA activ conf=3
C=CCn1c(O)c(/C=C/C=Nc2ccccc2)c(=O)[nH]c1=O,-10,0,5.7*,-3,-4,-1,1,
Cc1ccc(/C=C2/C(=O)NC(=O)N(CCc3ccc(F)cc3)C2=O)o1,8,-3,0,24*,-1,2,.,R2B FP artifact=2;PKA-R2B confirm=4
CCCn1cc(CN2CCCC(C(=O)c3cccc(OC)c3)C2)c(C)n1 (stereo not drawn),8,0,0,21*,-3,-2,.,R2B FP artifact=2;PKA-R2B confirm=1
COc1cc2c(c(OC)c1O)-c1ccc(OC)c(=O)cc1C(NC(=O)C(F)(F)F)CC2 (stereo not drawn),8,-11,4,-9,.,.,.,
CCOP(=O)(OCC)C(NC(=O)c1ccccc1Cl)=C(Cl)Cl,14,1,0,19*,-2,-3,.,R2B FP artifact=7;PKA-R2B confirm=0
CCOP(=O)(OCC)OCC,-1,-8,1,7,.,.,.,
CC(C)n1c(=O)c(C=Nc2ccc(F)cc2)c(O)n(Cc2ccco2)c1=O,3,-2,5.7*,-14,-2,-7,2,
O=C(Cc1cc(=O)oc2cc(O)ccc12)NN=Cc1ccc(N(CCCl)CCCl)cc1,-13,-9,7.3*,8,.,.,6.1*,
